Experiments:
[1] = tested on: Mus musculus; test: Anticonvulsant activity tested by maximal metrazole seizure (MMS) test in mouse after 1 hr of administration; assay type: functional
In short: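 Male BKW mice, 18-22 g, dosed orally with compound in 2% Tween 80/water. Metrazol 120 mg/kg ip was given 1 h after dosing. ED50 for block of hind limb tonic seizure was derived by Bliss probit analysis.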

[2] = tested on: Mus musculus; test: Anticonvulsant activity tested by maximal electroshock test (MES) in mouse after 1 hr of administration; assay type: functional
In short: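 Male BKW mice (LACA origin), 18-22 g, dosed ip or po with compound dissolved or suspended in 2% Tween 80 in distilled water. Readout was block of hind limb tonic seizure. ED50 was derived by probit analysis using the computerized Bliss method.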

[3] = Neurotoxicity by performing a rotarod test in mouse after 1 hr of administration; assay type: toxicity, organism-based; conditions: in vivo
In short: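 Male BKW mice, 18-22 g, were pre-trained on a rotorod turning at 16 rpm (3 cm drum). They were dosed ip or po in 2% Tween 80/water and tested at timed intervals. TD50, the dose at which 50% fell off the rod, was derived by probit analysis.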

[4] = tested on: Rattus norvegicus; test: Maximum percent fall in mean arterial blood pressure was evaluated by injecting 100 mg/kg perorally in DOCA hypertensive rats; assay type: functional; conditions: route oral

CCCCCCOc1ccccc1-c1nnc(N(C)NC(C)C)s1.Cl
ED50 [1]: 56 mg/kg
ED50 [2]: 97 mg/kg

CN(NC1CCCC1)c1nnc(-c2ccccc2Cl)s1.Cl
ED50 [1]: > 100 mg/kg
ED50 [2]: 106 mg/kg

CNN(C)c1nnc(-c2ccccc2Cl)s1
ED50 [1]: 25 mg/kg
TD50 at 1 h [3]: 106 mg/kg
ED50 [2]: 43 mg/kg

NN(c1ccccc1)c1nnc(-c2ccccc2-c2ccccc2)s1
ED50 [1]: > 100 mg/kg
ED50 [2]: > 100 mg/kg

Cc1ccccc1-c1nnc(NNC(C)C)s1
ED50 [1]: 54 mg/kg
TD50 at 1 h [3]: 449 mg/kg
ED50 [2]: 83 mg/kg

Cc1ccccc1-c1nnc(NN(C)C(C)C)s1
ED50 [1]: > 100 mg/kg
ED50 [2]: 140 mg/kg

Cl.NNc1nnc(-c2ccccc2Cl)s1
ED50 [1]: 25 mg/kg
Decrease in blood pressure [4]: 21%
TD50 at 1 h [3]: > 568 mg/kg
ED50 [2]: 70 mg/kg

CC(C)NNc1nnc(-c2ccccc2-c2ccccc2)s1
ED50 [1]: 44 mg/kg
ED50 [2]: 35 mg/kg

CN(N)c1nnc(-c2ccccc2Cc2ccccc2)s1.Cl
ED50 [1]: 54 mg/kg
ED50 [2]: 50 mg/kg

CN(N)c1nnc(-c2ccc(-c3ccccc3)cc2)s1
ED50 [2]: > 200 mg/kg

NN(Cc1ccccc1)c1nnc(-c2ccccc2Cl)s1
ED50 [1]: 143 mg/kg
ED50 [2]: 186 mg/kg

CNN(C)c1nnc(-c2ccccc2-c2ccccc2)s1.Cl
ED50 [1]: > 100 mg/kg
ED50 [2]: ~100 mg/kg

Clc1ccccc1-c1nnc(NNC2CCCC2)s1
ED50 [1]: > 100 mg/kg
ED50 [2]: > 100 mg/kg

CC(C)N(N)c1nnc(-c2ccccc2-c2ccccc2)s1
ED50 [1]: > 100 mg/kg
ED50 [2]: > 100 mg/kg

CC(C)N(c1nnc(-c2ccccc2Cl)s1)N(C)C.Cl
ED50 [1]: > 200 mg/kg
ED50 [2]: 116 mg/kg

Cc1ccccc1-c1nnc(NN)s1.Cl
ED50 [1]: 30 mg/kg
Decrease in blood pressure [4]: 63%
TD50 at 1 h [3]: 55 mg/kg
ED50 [2]: > 100 mg/kg

CNN(C)c1nnc(-c2ccccc2C)s1
ED50 [1]: 23 mg/kg
TD50 at 1 h [3]: 72 mg/kg
ED50 [2]: 10 mg/kg

Cl.NN(Cc1ccccc1)c1nnc(-c2ccccc2-c2ccccc2)s1
ED50 [1]: > 200 mg/kg
ED50 [2]: > 200 mg/kg

NN(c1ccccc1)c1nnc(-c2ccccc2Cl)s1
ED50 [1]: > 100 mg/kg
ED50 [2]: > 100 mg/kg

CNN(Cc1ccccc1)c1nnc(-c2ccccc2C)s1.Cl
ED50 [1]: 93 mg/kg
TD50 at 1 h [3]: 341 mg/kg
ED50 [2]: 109 mg/kg

CCCCCCOc1ccccc1-c1nnc(NNC2CCCC2)s1.Cl
ED50 [1]: > 100 mg/kg
ED50 [2]: > 100 mg/kg

CC(C)NNc1nnc(-c2ccccc2Cl)s1
ED50 [1]: 50 mg/kg
TD50 at 1 h [3]: 200 mg/kg
ED50 [2]: 50 mg/kg

Clc1ccccc1-c1nnc(NNc2ccccc2)s1
ED50 [1]: > 200 mg/kg
ED50 [2]: > 100 mg/kg

CCCCCCOc1ccccc1-c1nnc(NNc2ccccc2)s1.Cl
ED50 [1]: > 100 mg/kg
ED50 [2]: > 100 mg/kg

CN(N)c1nnc(CCc2ccccc2)s1.Cl
ED50 [1]: 49 mg/kg
TD50 at 1 h [3]: 317 mg/kg
ED50 [2]: 51 mg/kg

Cc1ccccc1-c1nnc(N(N)c2ccccc2)s1
ED50 [1]: > 100 mg/kg
TD50 at 1 h [3]: > 400 mg/kg
ED50 [2]: > 100 mg/kg

Cl.c1ccc(NNc2nnc(-c3ccccc3-c3ccccc3)s2)cc1
ED50 [1]: > 100 mg/kg
ED50 [2]: > 100 mg/kg

Cc1ccccc1-c1nnc(NNC2CCCC2)s1.Cl
ED50 [1]: > 100 mg/kg
ED50 [2]: > 100 mg/kg

Cl.NNc1nnc(-c2ccc(-c3ccccc3)cc2)s1
ED50 [2]: > 200 mg/kg

Cc1ccccc1-c1nnc(N(C)NC2CCCC2)s1.Cl
ED50 [1]: 81 mg/kg
ED50 [2]: 110 mg/kg

CNNc1nnc(-c2ccccc2C)s1
ED50 [1]: > 100 mg/kg
ED50 [2]: > 100 mg/kg

CC(C)NN(C)c1nnc(-c2ccccc2Cl)s1.Cl
ED50 [1]: 30 mg/kg
TD50 at 1 h [3]: 71 mg/kg
ED50 [2]: 16 mg/kg

CN(N)c1nnc(-c2ccccc2Cl)s1.Cl
ED50 [1]: 41 mg/kg
TD50 at 1 h [3]: 136 mg/kg
ED50 [2]: 20 mg/kg

CCCCCCOc1ccccc1-c1nnc(NNC(C)C)s1.Cl
ED50 [1]: > 100 mg/kg
ED50 [2]: > 100 mg/kg

CC(C)N(N)c1nnc(-c2ccccc2Cl)s1
ED50 [1]: > 100 mg/kg
TD50 at 1 h [3]: > 800 mg/kg
ED50 [2]: 54 mg/kg

CCCCCCOc1ccccc1-c1nnc(N(C)NC)s1.Cl
ED50 [1]: 39 mg/kg
ED50 [2]: < 250 mg/kg

CNN(c1nnc(-c2ccccc2C)s1)C(C)C.Cl
ED50 [1]: > 100 mg/kg
ED50 [2]: > 100 mg/kg

Cl.NNc1nnc(-c2ccccc2-c2ccccc2)s1
ED50 [1]: 33 mg/kg
Decrease in blood pressure [4]: 18%
TD50 at 1 h [3]: 627 mg/kg
ED50 [2]: 28 mg/kg

Cc1ccccc1-c1nnc(N(C)N)s1.Cl
ED50 [1]: 41 mg/kg
Decrease in blood pressure [4]: 29%
TD50 at 1 h [3]: 108 mg/kg
ED50 [2]: 75 mg/kg

CCNN(Cc1ccccc1)c1nnc(-c2ccccc2C)s1.Cl
ED50 [1]: > 100 mg/kg
ED50 [2]: > 100 mg/kg

Cc1ccccc1-c1nnc(N(C)NC(c2ccccc2)c2ccccc2)s1
ED50 [1]: > 200 mg/kg
ED50 [2]: > 200 mg/kg

CN(Nc1ccccc1)c1nnc(-c2ccccc2Cl)s1
ED50 [1]: > 100 mg/kg
ED50 [2]: > 100 mg/kg

Cc1ccccc1-c1nnc(N(C)NC(C)C)s1.Cl
ED50 [1]: 38 mg/kg
ED50 [2]: 35 mg/kg

Cl.NN(c1nnc(-c2ccccc2Cl)s1)C1CCCCC1
ED50 [1]: > 100 mg/kg
ED50 [2]: > 100 mg/kg

Cc1ccccc1-c1nnc(N(C)N(C)C)s1
ED50 [1]: 68 mg/kg
TD50 at 1 h [3]: 167 mg/kg
ED50 [2]: 25 mg/kg

Cl.Clc1ccccc1-c1nnc(NNCc2ccccc2)s1
ED50 [1]: > 100 mg/kg
ED50 [2]: > 100 mg/kg

CN(N)c1nnc(Cc2ccccc2)s1.Cl
ED50 [1]: 25 mg/kg
TD50 at 1 h [3]: 280 mg/kg
ED50 [2]: 11 mg/kg

Cc1ccccc1-c1nnc(NNC(c2ccccc2)c2ccccc2)s1
ED50 [1]: > 100 mg/kg
ED50 [2]: > 200 mg/kg

Cc1ccccc1-c1nnc(N(Cc2ccccc2)N(C)C)s1.Cl
ED50 [1]: > 100 mg/kg
ED50 [2]: > 200 mg/kg

CN(N)c1nnc(-c2cccc(Oc3ccccc3)c2)s1
ED50 [1]: 111 mg/kg
ED50 [2]: 100 mg/kg

CNN(c1nnc(-c2ccccc2Cl)s1)C(C)C
ED50 [1]: > 100 mg/kg
ED50 [2]: > 100 mg/kg

CNN(Cc1ccccc1)c1nnc(-c2ccccc2Cl)s1.Cl
ED50 [1]: > 100 mg/kg
ED50 [2]: > 100 mg/kg

CC(C)NN(C)c1nnc(-c2ccccc2-c2ccccc2)s1.Cl
ED50 [1]: 66 mg/kg
ED50 [2]: 55 mg/kg

Cc1ccccc1-c1nnc(N(N)Cc2ccccc2)s1
ED50 [1]: 44 mg/kg
TD50 at 1 h [3]: > 200 mg/kg
ED50 [2]: 27 mg/kg

NN(CCc1ccccc1)c1nnc(-c2ccccc2Cl)s1
ED50 [1]: ~200 mg/kg
ED50 [2]: > 100 mg/kg

Cc1ccccc1-c1nnc(N(N)C(C)C)s1.Cl
ED50 [1]: 49 mg/kg
ED50 [2]: 54 mg/kg

CN(C)N(C)c1nnc(-c2ccccc2Cl)s1.Cl
ED50 [1]: > 100 mg/kg
TD50 at 1 h [3]: 347 mg/kg
ED50 [2]: 53 mg/kg

CCCCCCOc1ccccc1-c1nnc(N(C)N)s1.Cl
ED50 [1]: 27 mg/kg
TD50 at 1 h [3]: ~160 mg/kg
ED50 [2]: 26 mg/kg

Cc1ccccc1-c1nnc(NN(C)C)s1.Cl
ED50 [1]: > 100 mg/kg
TD50 at 1 h [3]: > 250 mg/kg
ED50 [2]: 60 mg/kg

CCCCN(N)c1nnc(-c2ccccc2C)s1.Cl
ED50 [1]: 60 mg/kg
ED50 [2]: 119 mg/kg

CN(N)c1nnc(-c2ccccc2Sc2ccccc2)s1.Cl
ED50 [1]: 27 mg/kg
ED50 [2]: 43 mg/kg

Cc1ccccc1-c1nnc(NNc2ccccc2)s1
ED50 [1]: > 100 mg/kg
ED50 [2]: > 100 mg/kg

CN(N)c1nnc(-c2ccccc2Oc2ccccc2)s1.Cl
ED50 [1]: 33 mg/kg
TD50 at 1 h [3]: < 400 mg/kg
ED50 [2]: 33 mg/kg

Source: ChEMBL document CHEMBL1123516, “Substituted 1,3,4-thiadiazoles with anticonvulsant activity. 1. Hydrazines” (J Med Chem, 1986)
